Data from ChEMBL document CHEMBL1127698, “Matrix metalloproteinase inhibitors containing a (carboxyalkyl)amino zinc ligand: modification of the P1 and P2' residues” (J Med Chem, 1994).

Target: Stromelysin-1 (Homo sapiens, UniProt P08254)
Test: Activity against human stromelysin (MMP-3).
How it was run: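 Fluorogenic stromelysin assay: human enzyme 10 nM in pH 7.6 Tris buffer (200 mM NaCl, 5 mM CaCl2, 20 μM ZnSO4, 0.05% Brij 35). Inhibitors ran from 10 000 to 0.057 nM in 3-fold steps. Ki came from % inhibition vs log[inhibitor], with substrate far below Km.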

Stromelysin-1, sequence (P08254 whole entry): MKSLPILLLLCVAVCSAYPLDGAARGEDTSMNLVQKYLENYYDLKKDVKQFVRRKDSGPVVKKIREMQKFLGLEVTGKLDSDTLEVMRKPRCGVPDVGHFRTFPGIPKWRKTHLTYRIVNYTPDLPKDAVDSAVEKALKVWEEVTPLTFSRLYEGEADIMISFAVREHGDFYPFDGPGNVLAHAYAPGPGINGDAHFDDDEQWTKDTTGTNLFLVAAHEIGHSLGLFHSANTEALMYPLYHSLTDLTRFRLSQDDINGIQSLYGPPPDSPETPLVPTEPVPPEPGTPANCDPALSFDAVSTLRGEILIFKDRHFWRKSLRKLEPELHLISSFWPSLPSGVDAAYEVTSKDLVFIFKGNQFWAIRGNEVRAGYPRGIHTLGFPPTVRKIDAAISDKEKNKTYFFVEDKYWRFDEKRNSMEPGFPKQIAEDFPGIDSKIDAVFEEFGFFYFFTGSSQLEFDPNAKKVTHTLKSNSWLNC

Structure (SMILES)	IC50 [µM]
CC(C)C[C@H](N[C@H](CCN1C(=O)c2cc3ccccc3cc2C1=O)C(=O)O)C(=O)NCc1nnn(C)n1	2.98
CNC(=O)[C@H](Cc1ccccc1)NC(=O)[C@H](CC(C)C)N[C@H](CCn1c(=O)c2cc3c(=O)[nH]c(=O)c3cc2c1=O)C(=O)O	2.17
CNC(=O)[C@H](Cc1ccccc1)NC(=O)[C@H](CC(C)C)N[C@H](CCN1C(=O)c2ccccc2C1=O)C(=O)O	5.97
CC(C)C[C@H](N[C@H](CCN1C(=O)c2cc3ccccc3cc2C1=O)C(=O)O)C(=O)N(C)C	> 10
CC(C)C[C@H](N[C@H](CCN1C(=O)c2cc3ccccc3cc2C1=O)C(=O)O)C(=O)NCc1ccccc1	1.52
CNC(=O)[C@H](Cc1ccccc1)NC(=O)[C@H](CC(C)C)N[C@H](CCN1C(=O)c2cc3cccc(OC)c3cc2C1=O)C(=O)O	1.4
CC(C)C[C@H](N[C@H](CCN1C(=O)c2cc3ccccc3cc2C1=O)C(=O)O)C(=O)N1CCCC1c1cccnc1 (stereo in doubt; 76)	4.08

Results, then the molecule that gave them:

IC50 [µM]	Structure (SMILES)
3.57	CNC(=O)[C@H](Cc1ccccc1)NC(=O)[C@H](CC(C)C)N[C@H](CCNC(=O)OCc1ccccc1)C(=O)O
1.48	CC(C)C[C@H](N[C@H](CCN1C(=O)c2cc3ccccc3cc2C1=O)C(=O)O)C(=O)NCc1cccc(F)c1
0.295	CC(C)C[C@H](N[C@H](CCN1C(=O)c2cc3ccccc3cc2C1=O)C(=O)O)C(=O)NCc1ccc(S(N)(=O)=O)cc1
5.63	CNC(=O)[C@H](C)NC(=O)[C@H](CC(C)C)N[C@H](CCN1C(=O)c2cc3ccccc3cc2C1=O)C(=O)O
0.631	CNC(=O)C(NC(=O)[C@H](CC(C)C)N[C@H](CCN1C(=O)c2cc3ccccc3cc2C1=O)C(=O)O)c1ccccc1 (stereo not given in full)
0.072	CNC(=O)[C@H](Cc1ccc(O)cc1)NC(=O)[C@H](CC(C)C)N[C@H](CCN1C(=O)c2cc3ccccc3cc2C1=O)C(=O)O
0.216	CNC(=O)[C@H](Cc1ccccc1)NC(=O)[C@H](CC(C)C)N[C@H](CCN1C(=O)c2ccc(-c3ccccc3)cc2C1=O)C(=O)O
1.37	CNC(=O)[C@H](Cc1ccccc1)NC(=O)[C@H](CC(C)C)N[C@H](CCN1C(=O)c2cc3ccccc3c(OC)c2C1=O)C(=O)O
0.427	CCCOc1ccc2c(c1)C(=O)N(CC[C@@H](N[C@@H](CC(C)C)C(=O)N[C@@H](Cc1ccccc1)C(=O)NC)C(=O)O)C2=O
0.96	CC(C)C[C@H](N[C@H](CCN1C(=O)c2cc3ccccc3cc2C1=O)C(=O)O)C(=O)N1CCCC1c1cccnc1 (stereo in doubt; 75)

Target: T1, Interstitial collagenase (Homo sapiens, UniProt P03956)
T1 sequence (P03956 whole entry): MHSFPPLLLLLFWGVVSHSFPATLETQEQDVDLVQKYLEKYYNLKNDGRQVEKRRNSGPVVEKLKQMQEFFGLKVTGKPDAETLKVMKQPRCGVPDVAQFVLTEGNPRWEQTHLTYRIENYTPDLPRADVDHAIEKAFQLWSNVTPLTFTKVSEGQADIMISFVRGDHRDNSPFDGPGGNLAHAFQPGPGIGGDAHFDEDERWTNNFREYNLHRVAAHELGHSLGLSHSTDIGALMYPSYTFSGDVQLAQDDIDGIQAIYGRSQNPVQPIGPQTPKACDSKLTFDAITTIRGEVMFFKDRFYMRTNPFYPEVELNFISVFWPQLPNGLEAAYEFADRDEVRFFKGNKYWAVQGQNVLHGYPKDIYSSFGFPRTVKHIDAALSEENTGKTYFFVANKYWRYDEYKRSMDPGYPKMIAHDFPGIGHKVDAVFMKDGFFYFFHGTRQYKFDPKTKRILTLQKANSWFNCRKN
Test: Activity against human collagenase (MMP-1).

Structure (SMILES)	IC50 [µM]
CNC(=O)[C@H](Cc1ccccc1)NC(=O)[C@H](CC(C)C)N[C@H](CCN1C(=O)c2cc3ccc(OC)cc3cc2C1=O)C(=O)O	0.036
CC(C)C[C@H](N[C@H](CCN1C(=O)c2cc3ccccc3cc2C1=O)C(=O)O)C(=O)NCc1nnn(C)n1	0.27
CNC(=O)[C@H](Cc1ccccc1)NC(=O)[C@H](CC(C)C)N[C@H](CCn1c(=O)c2cc3c(=O)[nH]c(=O)c3cc2c1=O)C(=O)O	0.038
CNC(=O)[C@H](Cc1ccccc1)NC(=O)[C@H](CC(C)C)N[C@H](CCN1C(=O)c2ccccc2C1=O)C(=O)O	0.081
CC(C)C[C@H](N[C@H](CCN1C(=O)c2cc3ccccc3cc2C1=O)C(=O)O)C(=O)N(C)C	0.086
CC(C)C[C@H](N[C@H](CCN1C(=O)c2cc3ccccc3cc2C1=O)C(=O)O)C(=O)NCc1ccccc1	0.087
CNC(=O)[C@H](Cc1ccccc1)NC(=O)[C@H](CC(C)C)N[C@H](CCN1C(=O)c2cc3cccc(OC)c3cc2C1=O)C(=O)O	0.036
CC(C)C[C@H](N[C@H](CCN1C(=O)c2cc3ccccc3cc2C1=O)C(=O)O)C(=O)N1CCCC1c1cccnc1 (stereo in doubt; 76)	0.164

Other lines, results leading:

IC50 [µM]	Structure (SMILES)
0.012	CNC(=O)[C@H](Cc1ccccc1)NC(=O)[C@H](CC(C)C)N[C@H](CCN1C(=O)c2cc3c(cc2C1=O)OCO3)C(=O)O
0.041	CC(C)C[C@H](N[C@H](CCN1C(=O)c2cc3ccccc3cc2C1=O)C(=O)O)C(=O)NCc1cccc(F)c1
0.07	CC(C)C[C@H](N[C@H](CCN1C(=O)c2cc3ccccc3cc2C1=O)C(=O)O)C(=O)NCc1ccc(S(N)(=O)=O)cc1
0.086	CNC(=O)[C@H](C)NC(=O)[C@H](CC(C)C)N[C@H](CCN1C(=O)c2cc3ccccc3cc2C1=O)C(=O)O
0.019	CNC(=O)C(NC(=O)[C@H](CC(C)C)N[C@H](CCN1C(=O)c2cc3ccccc3cc2C1=O)C(=O)O)c1ccccc1 (stereo not given in full)
0.029	CNC(=O)[C@H](Cc1ccc(O)cc1)NC(=O)[C@H](CC(C)C)N[C@H](CCN1C(=O)c2cc3ccccc3cc2C1=O)C(=O)O
0.019	CNC(=O)[C@H](Cc1ccccc1)NC(=O)[C@H](CC(C)C)N[C@H](CCN1C(=O)c2ccc(-c3ccccc3)cc2C1=O)C(=O)O
0.054	CNC(=O)[C@H](Cc1ccccc1)NC(=O)[C@H](CC(C)C)N[C@H](CCN1C(=O)c2cc3ccccc3c(OC)c2C1=O)C(=O)O
0.015	CCCOc1ccc2c(c1)C(=O)N(CC[C@@H](N[C@@H](CC(C)C)C(=O)N[C@@H](Cc1ccccc1)C(=O)NC)C(=O)O)C2=O
0.044	CC(C)C[C@H](N[C@H](CCN1C(=O)c2cc3ccccc3cc2C1=O)C(=O)O)C(=O)N1CCCC1c1cccnc1 (stereo in doubt; 75)

Target: Matrix metalloproteinase-9 (Homo sapiens, UniProt P14780)
Test: Activity against human gelatinase (MMP-9).
How it was run: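 Human gelatinase at 1 nM in pH 7.6 Tris buffer (200 mM NaCl, 5 mM CaCl2, 20 μM ZnSO4, 0.05% Brij 35), with inhibitors at 3-fold dilutions from 10 000 to 0.057 nM. Ki came from % inhibition vs log concentration, with substrate far below Km.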

Matrix metalloproteinase-9, sequence (P14780 whole entry): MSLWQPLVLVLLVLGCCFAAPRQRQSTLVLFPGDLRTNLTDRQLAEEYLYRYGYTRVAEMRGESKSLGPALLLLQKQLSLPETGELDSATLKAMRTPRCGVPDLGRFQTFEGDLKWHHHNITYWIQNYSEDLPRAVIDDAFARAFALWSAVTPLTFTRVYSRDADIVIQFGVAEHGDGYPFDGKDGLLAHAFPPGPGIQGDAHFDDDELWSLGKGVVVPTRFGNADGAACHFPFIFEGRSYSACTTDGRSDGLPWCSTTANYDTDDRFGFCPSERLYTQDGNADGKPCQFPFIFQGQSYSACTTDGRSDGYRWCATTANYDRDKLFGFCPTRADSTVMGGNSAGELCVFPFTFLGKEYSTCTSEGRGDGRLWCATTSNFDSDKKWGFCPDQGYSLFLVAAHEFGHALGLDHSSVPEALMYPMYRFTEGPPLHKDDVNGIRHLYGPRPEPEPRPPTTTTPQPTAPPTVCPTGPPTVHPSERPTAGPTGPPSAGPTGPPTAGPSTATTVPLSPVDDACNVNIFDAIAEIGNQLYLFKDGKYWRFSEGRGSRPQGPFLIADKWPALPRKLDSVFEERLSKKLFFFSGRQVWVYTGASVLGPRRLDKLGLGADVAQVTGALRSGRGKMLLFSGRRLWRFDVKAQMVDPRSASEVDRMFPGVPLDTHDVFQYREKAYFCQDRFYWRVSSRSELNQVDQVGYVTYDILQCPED

Structure (SMILES)	IC50 [µM]
CC(C)C[C@H](N[C@H](CCN1C(=O)c2cc3ccccc3cc2C1=O)C(=O)O)C(=O)NCc1nnn(C)n1	0.03
CNC(=O)[C@H](Cc1ccccc1)NC(=O)[C@H](CC(C)C)N[C@H](CCn1c(=O)c2cc3c(=O)[nH]c(=O)c3cc2c1=O)C(=O)O	0.0048
CNC(=O)[C@H](Cc1ccccc1)NC(=O)[C@H](CC(C)C)N[C@H](CCN1C(=O)c2ccccc2C1=O)C(=O)O	0.059
CC(C)C[C@H](N[C@H](CCN1C(=O)c2cc3ccccc3cc2C1=O)C(=O)O)C(=O)N(C)C	0.082
CC(C)C[C@H](N[C@H](CCN1C(=O)c2cc3ccccc3cc2C1=O)C(=O)O)C(=O)NCc1ccccc1	0.032
CNC(=O)[C@H](Cc1ccccc1)NC(=O)[C@H](CC(C)C)N[C@H](CCN1C(=O)c2cc3cccc(OC)c3cc2C1=O)C(=O)O	0.015
CC(C)C[C@H](N[C@H](CCN1C(=O)c2cc3ccccc3cc2C1=O)C(=O)O)C(=O)N1CCCC1c1cccnc1 (stereo in doubt; 76)	0.07

Further lines, results first:

IC50 [µM]	Structure (SMILES)
0.005	CNC(=O)[C@H](Cc1ccccc1)NC(=O)[C@H](CC(C)C)N[C@H](CCN1C(=O)c2cc3c(cc2C1=O)OCO3)C(=O)O
0.58	CNC(=O)[C@H](Cc1ccccc1)NC(=O)[C@H](CC(C)C)N[C@H](CCNC(=O)OCc1ccccc1)C(=O)O
0.015	CC(C)C[C@H](N[C@H](CCN1C(=O)c2cc3ccccc3cc2C1=O)C(=O)O)C(=O)NCc1cccc(F)c1
0.0067	CC(C)C[C@H](N[C@H](CCN1C(=O)c2cc3ccccc3cc2C1=O)C(=O)O)C(=O)NCc1ccc(S(N)(=O)=O)cc1
0.069	CNC(=O)[C@H](C)NC(=O)[C@H](CC(C)C)N[C@H](CCN1C(=O)c2cc3ccccc3cc2C1=O)C(=O)O
0.014	CNC(=O)C(NC(=O)[C@H](CC(C)C)N[C@H](CCN1C(=O)c2cc3ccccc3cc2C1=O)C(=O)O)c1ccccc1 (stereo not given in full)
0.0038	CNC(=O)[C@H](Cc1ccc(O)cc1)NC(=O)[C@H](CC(C)C)N[C@H](CCN1C(=O)c2cc3ccccc3cc2C1=O)C(=O)O
0.0045	CNC(=O)[C@H](Cc1ccccc1)NC(=O)[C@H](CC(C)C)N[C@H](CCN1C(=O)c2ccc(-c3ccccc3)cc2C1=O)C(=O)O
0.0074	CNC(=O)[C@H](Cc1ccccc1)NC(=O)[C@H](CC(C)C)N[C@H](CCN1C(=O)c2cc3ccccc3c(OC)c2C1=O)C(=O)O
0.0021	CCCOc1ccc2c(c1)C(=O)N(CC[C@@H](N[C@@H](CC(C)C)C(=O)N[C@@H](Cc1ccccc1)C(=O)NC)C(=O)O)C2=O
0.018	CC(C)C[C@H](N[C@H](CCN1C(=O)c2cc3ccccc3cc2C1=O)C(=O)O)C(=O)N1CCCC1c1cccnc1 (stereo in doubt; 75)

Test system: not listed separately
Test: Half-life period for the activity is tested at pH 6.8
Type: ADME
How it was run: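 Inhibitor at 20 μM in 20 mM sodium phosphate, pH 6.8, held at 30 °C. Aliquots were injected every 3 h over 24 h onto C18 reverse-phase HPLC with a 5–60% acetonitrile gradient containing 0.1% TFA.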

Structure (SMILES)	half-life [h]
CNC(=O)[C@H](Cc1ccccc1)NC(=O)[C@H](CC(C)C)N[C@H](CCn1c(=O)c2cc3c(=O)[nH]c(=O)c3cc2c1=O)C(=O)O	1.7
CNC(=O)[C@H](Cc1ccccc1)NC(=O)[C@H](CC(C)C)N[C@H](CCN1C(=O)c2ccccc2C1=O)C(=O)O	10
CNC(=O)[C@H](Cc1ccccc1)NC(=O)[C@H](CC(C)C)N[C@H](CCN1C(=O)c2cc3cccc(OC)c3cc2C1=O)C(=O)O	7.2

The next lines start with the values.

half-life [h]	Structure (SMILES)
15.5	CNC(=O)[C@H](Cc1ccccc1)NC(=O)[C@H](CC(C)C)N[C@H](CCN1C(=O)c2cc3c(cc2C1=O)OCO3)C(=O)O
7.8	CNC(=O)[C@H](Cc1ccccc1)NC(=O)[C@H](CC(C)C)N[C@H](CCN1C(=O)c2ccc(-c3ccccc3)cc2C1=O)C(=O)O
87	CNC(=O)[C@H](Cc1ccccc1)NC(=O)[C@H](CC(C)C)N[C@H](CCN1C(=O)c2cc3ccccc3c(OC)c2C1=O)C(=O)O
10.9	CCCOc1ccc2c(c1)C(=O)N(CC[C@@H](N[C@@H](CC(C)C)C(=O)N[C@@H](Cc1ccccc1)C(=O)NC)C(=O)O)C2=O
